Blank lines part the entries; values can stand above or below the compound they belong to.
What was measured:
Mus musculus [1] = experiment: Evaluation of General motor activity in mouse at dose 200 mg/kg; assay type: functional
Procedure, shortened: (§1)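 Male BALB-c mice (18-24 g) given compound ip in 25% propylene glycol/water. Each was monitored singly for 60 min in an electronic activity monitor. Cumulative activity was expressed as % of vehicle control; mean ± SEM, n = 6, t test.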

[2] = Partition coefficient in 1-octanol/water system measured using radio active compounds; assay type: physicochemical
Procedure, shortened: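 1-Octanol/water partition coefficient, measured with the 14C-labeled compounds.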

Mus musculus [3] = experiment: Uptake of the [14C]-compound in mouse brain 5 minutes after sc administration of 90 mg/kg.; assay type: functional; conditions: route subcutaneous
Procedure, shortened: (§2)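 [14C]-labeled ester injected sc into mice in 25% propylene glycol/water. At the stated time, brain and liver were homogenized in SDS/urea/EDTA phosphate solvent, pH 7.4, and counted by liquid scintillation. Uptake was calculated per gram tissue (nmol/g).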

Mus musculus [4] = experiment: Anticonvulsant activity is the ability to increase the survival time of mouse ssubjected to bicuculline induced seizures at 24 hr after pretreament with compound (12 mg/kg, ip); assay type: functional
Mus musculus [5] = experiment: Brain penetration index is the ratio of the uptake in brain/liver X 100, 5 min after sc administration of 90 mg/kg of the [14C]-compound.; assay type: functional; conditions: route subcutaneous
Procedure, shortened: (§3)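 [14C]-labeled ester injected sc into mice in 0.5 mL of 25% propylene glycol in water, killed at 5 min. Brain and liver were weighed and homogenized in SDS/6 M urea/EDTA phosphate solvent, pH 7.4, then counted by liquid scintillation. BPI = [brain]/[liver] × 100. Means ± SEM, n = 3.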

Mus musculus [6] = experiment: Anticonvulsant activity is the ability to delay the onset of bicuculline induced seizures in mouse at 24 hr after pretreament with compound (25 mg/kg, ip); assay type: functional
Procedure, shortened: (§4)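 Mice given test article ip 24 h before bicuculline (0.3 mg/kg sc). Latency to onset of generalized tonic-clonic seizures was recorded in seconds and expressed as % of saline control. Means ± SEM, n ≥ 6 per group.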

Mus musculus [7] = experiment: Evaluation of General motor activity in mouse 60 mins postinjection (ip) of 12 mg/kg; assay type: functional; procedure, shortened: as §1
Mus musculus [8] = experiment: Anticonvulsant activity is the ability to delay the onset of bicuculline induced seizures in mouse at 24 hr after pretreament with compound (36 mg/kg, ip); assay type: functional; procedure, shortened: as §4
Mus musculus [9] = experiment: Anticonvulsant activity is the ability to increase the survival time of mouse ssubjected to bicuculline induced seizures at 24 hr after pretreament with compound (25 mg/kg, ip); assay type: functional
Mus musculus [10] = experiment: Uptake of the [14C]-compound in mouse liver 5 minutes after sc administration of 90 mg/kg.; assay type: functional; conditions: route subcutaneous
Procedure, shortened: (§5)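 Mice were given the 14C-labeled compound sc in 25% propylene glycol in water and killed at 5 min. Liver was removed, weighed and homogenized in 1% SDS in 6 M urea with 19 mM EDTA and 0.03 M phosphate, pH 7.4. Homogenate aliquots were counted by liquid scintillation, and uptake per gram of tissue was calculated. Mean ± SEM, n = 3.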

Mus musculus [11] = experiment: Uptake of the [14C]-compound in mouse brain 15 minutes after sc administration of 90 mg/kg.; assay type: functional; conditions: route subcutaneous; procedure, shortened: as §2
Mus musculus [12] = experiment: Anticonvulsant activity is the ability to increase the survival time of mouse ssubjected to bicuculline induced seizures at 24 hr after pretreament with compound (50 mg/kg, ip); assay type: functional
Mus musculus [13] = experiment: Anticonvulsant activity is the ability to delay the onset of bicuculline induced seizures in mouse at 24 hr after pretreament with compound (50 mg/kg, ip); assay type: functional; procedure, shortened: as §4
Mus musculus [14] = experiment: Anticonvulsant activity is the ability to increase the survival time of mouse ssubjected to bicuculline induced seizures at 24 hr after pretreament with compound (36 mg/kg, ip); assay type: functional
[15] = biological target: GABA-A receptor; anion channel; experiment: Inhibition of [3H]GABA binding to synaptic membranes from rat cerebellum; assay type: tissue-based
Procedure, shortened: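 [3H]GABA (15 nM) binding to rat cerebellum synaptic membranes. At least two concentrations above and below IC50, each at least in triplicate. IC50 was obtained by fitting linearized transformations of the data.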

Mus musculus [16] = experiment: Anticonvulsant activity is the ability to increase the survival time of mouse ssubjected to bicuculline induced seizures at 24 hr after pretreament with compound (17mg/kg, ip); assay type: functional
Mus musculus [17] = experiment: Anticonvulsant activity is the ability to delay the onset of bicuculline induced seizures in mouse at 24 hr after pretreament with compound (17 mg/kg, ip); assay type: functional; procedure, shortened: as §4
Mus musculus [18] = experiment: Anticonvulsant activity is the ability to delay the onset of bicuculline induced seizures in mouse at 24 hr after pretreament with compound (12mg/kg, ip); assay type: functional; procedure, shortened: as §4
Mus musculus [19] = experiment: Evaluation of General motor activity in mouse 60 mins postinjection (ip) of 36 mg/kg =; assay type: functional; procedure, shortened: as §1
Mus musculus [20] = experiment: Uptake of the [14C]-compound in mouse brain 45 minutes after sc administration of 90 mg/kg.; assay type: functional; conditions: route subcutaneous; procedure, shortened: as §2
Mus musculus [21] = experiment: Uptake of the [14C]-compound in mouse liver 5 minutes after sc administration of 74 mg/kg.; assay type: functional; conditions: route subcutaneous; procedure, shortened: as §5
Mus musculus [22] = experiment: Evaluation of General motor activity in mouse 60 mins postinjection (ip) of 60 mg/kg; assay type: functional; procedure, shortened: as §1
Mus musculus [23] = experiment: Brain penetration index is the ratio of the uptake in brain/liver X 100, 5 min after sc administration of 74 mg/kg of the [14C]-compound.; assay type: functional; conditions: route subcutaneous; procedure, shortened: as §3
Mus musculus [24] = experiment: Uptake of the [14C]-compound in mouse brain 5 minutes after sc administration of 74 mg/kg.; assay type: functional; conditions: route subcutaneous; procedure, shortened: as §2
Mus musculus [25] = experiment: Evaluation of General motor activity in mouse 60 mins postinjection (ip) of 128 mg/kg; assay type: functional; procedure, shortened: as §1

K [2]: 0.004
Compound: NCCCC(=O)O [GAMMA-AMINOBUTYRIC ACID]
Motor activity (Mus musculus [1]): 100

Compound: CC/C=C/C/C=C/C/C=C/CCCCCCCCOC(=O)CCCN
Brain concentration (Mus musculus [3]): 3.5 nmol/g | Survival time (Mus musculus [4]): 118 | Brain penetration index (Mus musculus [5]): 2% | Onset seizure (Mus musculus [6]): 78 | Motor activity (Mus musculus [7]): 90 | Onset seizure (Mus musculus [8]): 50 | Survival time (Mus musculus [9]): 68 | Liver concentration (Mus musculus [10]): 142 nmol/g | Brain concentration (Mus musculus [11]): 11 nmol/g | Survival time (Mus musculus [12]): 63 | Onset seizure (Mus musculus [13]): 40 | Survival time (Mus musculus [14]): 62 | IC50 [15]: 40 µM | Survival time (Mus musculus [16]): 111 | Onset seizure (Mus musculus [17]): 73 | Onset seizure (Mus musculus [18]): 102 | Motor activity (Mus musculus [19]): 74 | Brain concentration (Mus musculus [20]): 24.9 nmol/g

Compound: CCCCOC(=O)CCCN
Liver concentration (Mus musculus [21]): 28 nmol/g | Motor activity (Mus musculus [22]): 89 | Brain penetration index (Mus musculus [23]): 74% | Brain concentration (Mus musculus [24]): 19.2 nmol/g | Motor activity (Mus musculus [25]): 83
